Laboratory results taken from PMC3546147 (Bioorganic & medicinal chemistry, 2012).

What was measured:
[1] = tested on: KB; experiment: Antiproliferative SRB assay, KB; format: cell-based, human; details: positive control
Procedure, shortened: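 Human nasopharyngeal epidermoid carcinoma KB cells, tested in a panel with A-549, P-gp-expressing KBVIN and DU145 lines. Cytotoxicity was read by the sulforhodamine B (SRB) method, with a reference compound run alongside. GI50 is the molar drug concentration causing 50% tumor cell growth inhibition.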

[2] = tested on: DU145; details: read-out: GI50, DU145, prior hit; cited from earlier work
[3] = tested on: A549; details: read-out: GI50, A549, prior hit; cited from earlier work
[4] = tested on: KB; details: prior hit; cited from earlier work

Row | Structure (SMILES) | GI50 ± SD, KB [1] [nM] | GI50 ± SD, KB ([1]; listed as paclitaxel) [nM] | GI50 [2] [µM] | GI50 [3] [µM] | GI50, KB [4] [µM]
1 | CC(=O)O[C@H]1C(=O)[C@@]2(C)[C@H]([C@H](OC(=O)c3ccccc3)[C@]3(O)C[C@H](OC(=O)[C@H](O)[C@@H](NC(=O)c4ccccc4)c4ccccc4)C(C)=C1C3(C)C)[C@]1(OC(C)=O)CO[C@@H]1C[C@@H]2O [Paclitaxel] | 7.77 ± 0.84 | 8 | – | – | –
2 | COc1ccc(Nc2nc(Cl)ccc2[N+](=O)[O-])cc1 [1a, 6-chloro-N-(4-methoxyphenyl)-3-nitropyridin-2-amine] | – | – | 3.83 | 13.5 | 7.19
